Rows were chosen to be rich in hits. Some 1.4% of all compounds tested hit in one or more screens of this group.
NR2E3 ag-1: NR2E3 agonists in two-hybrid cells, primary screen, cell-based, luminescence, CHO-S, Gal4-NCOR/VP16-NR2E3. Photoreceptor-specific nuclear receptor (Homo sapiens), Q9Y5X4. luciferase. inhibition of corepressor binding, % at 3.98 µM. 360,000 tested, 0.35% active. AID 602229, 2012;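 active = inhibition above the mean of all tested compounds plus 3 SD, cut at about 70% in these data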;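 also: higher means lower luciferase signal from less NR2E3 corepressor binding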
Target sequence (Q9Y5X4 whole entry, looked up, the tested form may be a part): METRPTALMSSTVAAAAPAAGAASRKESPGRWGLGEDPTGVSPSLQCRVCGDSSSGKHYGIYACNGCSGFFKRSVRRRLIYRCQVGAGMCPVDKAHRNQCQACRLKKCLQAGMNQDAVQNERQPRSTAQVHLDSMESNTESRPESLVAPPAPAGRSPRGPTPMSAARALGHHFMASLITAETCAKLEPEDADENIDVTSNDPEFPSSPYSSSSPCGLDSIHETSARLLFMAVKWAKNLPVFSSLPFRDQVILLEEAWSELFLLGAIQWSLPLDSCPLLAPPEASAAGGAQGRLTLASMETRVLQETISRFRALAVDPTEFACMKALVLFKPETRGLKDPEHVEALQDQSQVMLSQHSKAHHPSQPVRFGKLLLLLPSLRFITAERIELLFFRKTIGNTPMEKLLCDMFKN
PG9 Ab binder: binders of HIV-1 gp120 antibody PG9, primary screen, biochemical, TR-FRET; TR-FRET gp120-PG9 antibody binding; 360,000 tested, 0.43% active; inhibition, % at 6.7 µM; HIV-1 gp120 / PG9 antibody interaction; AID 624416, 2012; in the data active = inhibition above about 8.5%
NR2E3 ag-2: inhibitors of NR2E3-RetCOR corepressor binding, primary screen, NR2E3 agonist project, biochemical, TR-FRET, GST-NR2E3, biotin-RetCOR. Photoreceptor-specific nuclear receptor (Homo sapiens), Q9Y5X4. AID 2300, 2010. 320,000 tested, 0.12% active. 1536-well. inhibition of corepressor binding, % at 4.78 µM;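 active = percent inhibition above the cutoff of mean plus 3 SD of all tested compounds, set per screening campaign, cut at about 20% in these data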
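System: GST-NR2E3 and biotin-RetCOR proteins; probe or stimulus: 7 nM biotin-RetCOR; doses: compound at 4.8 µM, single dose; schedule: Compound–protein incubation for 5 h at 4 °C; detection: time-resolved FRET; read-out: percent inhibition; controls: biotin wells as high control, 0.6% DMSO wells as low control; format: 1536-well plates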
Rev-erbA mod: modulators of Rev-erb alpha DNA binding, primary screen, biochemical, FITC-DNA, fluorescence polarization, uHTS. Rev-erbα–FITC-DNA binding, 90 min. 370,000 tested, 0.79% active. Nuclear receptor subfamily 1 group D member 1 (Homo sapiens), P20393. activity, % at 10 µM;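 active = activity above about 14%, limit read from the data; passing the limit was not always enough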
NR2E3 ag conf: NR2E3 agonist confirmation in cells, cell-based, luminescence, CHO-S two-hybrid; inhibition, % at 3.98 µM; shares compounds with NR2E3 ag-1; 2,300 tested, 51% active; AID 624378, 2012; CHO-S mammalian two-hybrid NR2E3-NCOR, luciferase luminescence;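 active = average inhibition above a cutoff equal to the mean inhibition of all tested compounds plus one SD, cut at about 70% in these data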
GAL4-VP16 luc: GAL4-VP16 reporter modulators, confirmation, counter-screen for NR2E3 agonist project, cell-based, luminescence, CHO-S, high throughput; shares compounds with NR2E3 ag-1; CHO-S GAL4-VP16 luciferase reporter; inhibition, % at 3.98 µM; 2,300 tested, 29% active; AID 624379, 2012;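 active = mean inhibition above a cutoff equal to the average over all tested compounds plus one standard deviation, cut at about 70% in these data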;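 also: luciferase from a UAS reporter driven by GAL4-VP16 transactivation; higher means less reporter light so more repression of VP16 activity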
Of the large screens only hits and unclear results are named; the others gave an inactive call (follow-up assays come after a bar, where shown).

O=C(COC(=O)c1cc(-c2cccnc2)nc2ccccc12)Nc1ccc(F)cc1F	none
Cc1ccc(NC(=O)c2ccc3c(c2)OCO3)cc1Cl	none
CC(C)c1cccc(-c2csc(C(C)(O)c3ccncc3)n2)c1 (stereo not drawn)	NR2E3 ag-1 85 (no result: NR2E3 ag-2) | NR2E3 ag conf 93 | GAL4-VP16 luc 80
CCN(CC)c1ccc(/C=C(/C#N)C(=O)NC(C)C)o1	none
Oc1c(I)cc(Cl)c2cccnc12	none
O=C(OC12CCCN(C1)/C(=C/c1ccc(Cl)cc1)C2)C1CCCCC1 (stereo not drawn)	none (no result: NR2E3 ag-1, PG9 Ab binder, NR2E3 ag-2)
Cc1ccc(NC(=O)CNC(=O)c2cccc(C)c2)nc1	none | NR2E3 ag conf 75.0 | GAL4-VP16 luc inactive
CCOC(=O)c1cc(S(=O)(=O)Nc2cccc(OC)c2)cn1C	none | NR2E3 ag conf inactive | GAL4-VP16 luc inactive
CCC(=O)Nc1sc2c(c1C(N)=O)CCN(C(C)=O)C2	none
CCc1cccc(CC)c1NC(=O)/C(C#N)=C/c1ccccc1C(F)(F)F	NR2E3 ag-1 75 | NR2E3 ag conf inactive | GAL4-VP16 luc inactive
O=c1c2ccccc2ncn1-c1cccc(Cl)c1	none
CC(=O)c1c(C)oc2ccc(NS(=O)(=O)c3ccc(F)cc3C)cc12	none | NR2E3 ag conf inactive | GAL4-VP16 luc inactive
Cc1ccc(NC(=S)NC2CCSc3ccccc32)cc1C (stereo not drawn)	none | NR2E3 ag conf inactive | GAL4-VP16 luc inactive
CCCc1ccc(C(C)NC(=S)NC2CCCCC2)cc1 (stereo not drawn)	none (no result: NR2E3 ag-2) | NR2E3 ag conf inactive | GAL4-VP16 luc inactive
COC(=O)c1cn(NC(=O)c2cc([N+](=O)[O-])ccc2F)c(=O)c2ccccc12	NR2E3 ag-1 91 | NR2E3 ag conf 82 | GAL4-VP16 luc inactive
O=C(Nc1ccc(OC(F)(F)F)cc1)N1CCc2nc(NCc3cccc(Oc4ccccc4)c3)ncc2C1	none (no result: NR2E3 ag-2) | NR2E3 ag conf inactive | GAL4-VP16 luc inactive
Cc1cc(C)c(C)c(S(=O)(=O)N2CCN(c3ncnc4ccccc34)CC2)c1C	none | NR2E3 ag conf 88.8 | GAL4-VP16 luc inactive
O=C(COC(=O)CCS(=O)(=O)c1ccccc1)NNC(=O)c1ccc([N+](=O)[O-])cc1	none (no result: NR2E3 ag-2)
O=C(Nc1ccc2c(c1)OCCO2)NC1(C(F)(F)F)Oc2ccccc2O1	none | NR2E3 ag conf inactive | GAL4-VP16 luc inactive
Cc1ccc(CNc2nc(NC(C)C)nc3ccsc23)c(C)c1	none (no result: NR2E3 ag-2)
Cc1ccc(S(=O)(=O)Nc2cnc3ccccc3c2)cc1	none | NR2E3 ag conf inactive | GAL4-VP16 luc inactive
COc1ccc2[nH]cc(C=O)c2c1	none
CCOC(=O)[C@H](CCc1ccccc1)N[C@H]1CCCN2CCC[C@@H](C(=O)O)N2C1=O	none (no result: NR2E3 ag-1, PG9 Ab binder, NR2E3 ag-2)
CCOC(=O)N(C)[C@H]1C[C@H]2c3[nH]c4cccc(-c5cccc(F)c5)c4c3CCN2C(=O)[C@H]1[C@H](C)O	none (no result: NR2E3 ag-1, PG9 Ab binder, NR2E3 ag-2)
N#Cc1cc2c(nc1SCC(=O)O)CCCC2	none
COc1ccc(NC(=O)NNC(=O)COc2ccc3ccccc3c2)cc1OC	none
Cc1ccc(Cc2c(-c3ccc(Br)cc3)nc3ccc(Cl)cn23)cc1	none (no result: NR2E3 ag-2)
CC/C(=C\c1ccc(N(C)C)cc1)c1ccncc1	none (no result: NR2E3 ag-2)
CCC(=O)N1CCCc2cc(S(=O)(=O)N3CCN(c4ccccn4)CC3)ccc21	none | NR2E3 ag conf 93 | GAL4-VP16 luc inactive
COc1ccc(NC(C)=O)cc1NC(=O)CSc1nnc(-c2ccncc2)n1C	none
Cc1ccc(C2=NS(=O)(=O)N(C)C(C(=O)Nc3ccc4c(c3)OCO4)=C2)cc1	none | NR2E3 ag conf inactive | GAL4-VP16 luc inactive
O=C(Cc1ccccc1F)Nc1nnc(-c2cccnc2)s1	none (no result: NR2E3 ag-1, PG9 Ab binder, NR2E3 ag-2)
CNc1nc(NCc2ccc(C)cc2C)c2sccc2n1	none (no result: NR2E3 ag-2) | NR2E3 ag conf inactive | GAL4-VP16 luc inactive
CCCC(C)(C)C(=O)N1CCC1(C)C(=O)Nc1ccc2c(c1)OCCO2 (stereo not drawn)	none (no result: NR2E3 ag-2)
COc1cc(OC)cc(-c2c(Sc3ccccc3)c3cc(-c4cnc(OC)nc4)ccc3n2C)c1	none (no result: NR2E3 ag-2)
COC(=O)c1cc(-c2ccccc2OC)c(=O)n2c1CCC2	none (no result: NR2E3 ag-1, PG9 Ab binder, NR2E3 ag-2)
CC1(c2nnnn2C2CCCCC2)CCCC(=O)N1CCc1ccc(O)cc1 (stereo not drawn)	none (no result: NR2E3 ag-1, PG9 Ab binder, NR2E3 ag-2)
O=[N+]([O-])c1ccc(Sc2cccc[n+]2[O-])c2nonc12	NR2E3 ag-1 101.7 (no result: NR2E3 ag-2) | NR2E3 ag conf inactive | GAL4-VP16 luc inactive
COc1cc(/C=N/NC(=O)c2[nH]nc3c2CCc2ccccc2-3)ccc1O	none | NR2E3 ag conf inactive | GAL4-VP16 luc inactive
CCCc1ccc(C(C)NC(=S)NCc2ccc(F)cc2)cc1 (stereo not drawn)	NR2E3 ag-1 77.3 | NR2E3 ag conf inactive | GAL4-VP16 luc inactive
COc1cccc(NC(=O)N2CCc3nc(NCc4cccc(Oc5ccccc5)c4)ncc3C2)c1	none (no result: NR2E3 ag-2)
O=S(=O)(Nc1ccc(Cl)cc1NS(=O)(=O)c1ccccc1)c1ccccc1	NR2E3 ag-1 82 (no result: NR2E3 ag-2) | NR2E3 ag conf 95 | GAL4-VP16 luc inactive
CCCCS(=O)(=O)NC(=O)C1(C)CCN1C(=O)C/C=C/c1ccccc1 (stereo not drawn)	none (no result: NR2E3 ag-2)
NC(=O)C(c1ccc(Cl)cc1)c1ccc(Sc2ccc(Cl)cc2)nn1 (stereo not drawn)	none | NR2E3 ag conf 87 | GAL4-VP16 luc inactive
Cc1ccc(CNc2nc(NCc3ccccc3)nc3ccsc23)c(C)c1	NR2E3 ag-1 74.1 (no result: NR2E3 ag-2) | NR2E3 ag conf inactive | GAL4-VP16 luc inactive

Source: PubChem BioAssay
